Experimental data gathered from unrelated publications.
Protocols differ between the studies behind these lines.
Cell line: MDA-MB-231
Effect on: cell growth or viability

The IC50 of C=CCNC1=C2C[C@@H](C)C[C@H](OC)[C@H](O)[C@@H](C)/C=C(\C)[C@H](OC(N)=O)[C@@H](OC)/C=C\C=C(/C)C(=O)NC(=CC1=O)C2=O is reported as 19500 nM (72 h).
The IC50 of O=C1c2ccccc2-c2c3c(cc4ccnc1c24)OCO3 is reported as 49000 nM (MTT; 75 h).
CC(=O)N[C@H]1[C@@H](O[C@@H]2O[C@H](C[C@@H](O)[C@H]3O[C@@H](n4ccc(=O)[nH]c4=O)[C@H](O)[C@@H]3O)[C@H](O)[C@H](O)[C@H]2NC(=O)/C=C/CCCCCCCCCC(C)C)O[C@H](CO)[C@@H](O)[C@@H]1O has an IC50 of 170 nM (WST-1).
The IC50 of N.N.[Cl][Pt][Cl] is reported as 40000 nM (MTT; 48 h).
The Emax of COc1ccc(NC(=O)Nc2ccc3c(c2)C=CCP(=O)(O)O3)cc1 is reported as 50% (MTT; 72 h).
[C-]#[O+].[C-]#[O+].[C-]#[O+].[C-]#[O+].[C-]#[O+].[C-]#[O+].[C-]#[O+].[C-]#[O+].[C-]#[O+].[C-]#[O+].[Mn].[Mn] gave an IC50 of 25400 nM (MTT; 48 h).
The IC50 of COc1c(C)c2c(c(O)c1C/C=C(\C)CCC(=O)O)C(=O)OC2 is reported as 1200 nM.
For CC[C@H](C)[C@@H]([C@@H](CC(=O)N1CCC[C@H]1[C@H](OC)[C@@H](C)C(=O)N[C@H](C)[C@@H](O)c1ccccc1)OC)N(C)C(=O)[C@@H](NC(=O)[C@H](C(C)C)N(C)C(=O)OCc1ccc(NC(=O)[C@H](CCCNC(N)=O)NC(=O)[C@@H](NC(=O)CCOCCOCCOCCOCCC(=O)N[C@@H]2CSSC[C@H](C(=O)O)NC(=O)CNC(=O)[C@@H](CCCNC(=N)N)NC(=O)CNC(=O)[C@@H](C(C)C)NC(=O)CNC(=O)[C@@H](C)NC(=O)[C@@H](CCCNC(=N)N)NC2=O)C(C)C)cc1)C(C)C, the IC50 was 120 nM (resazurin; 24 h).
N.N.[Cl][Pt][Cl] has an IC50 of over 100000 nM (MTT).
CC(C)=C[C@H]1C[C@H](C)[C@]2(CC[C@]3(C)C[C@H]4[C@H](C(=O)C[C@@]4(C)O)/C(C=O)=C\C[C@H]32)O1 gave an IC50 of 58.2 nM.
CCOP1(=O)CC=Cc2cc(N)ccc2O1 (stereo not drawn) has an Emax of 10 to 15% (MTT; 72 h).
For CC[C@H](C)[C@@H]([C@@H](CC(=O)N1CCC[C@H]1[C@H](OC)[C@@H](C)C(=O)N[C@H](C)[C@@H](O)c1ccccc1)OC)N(C)C(=O)[C@@H](NC(=O)[C@@H](NC)C(C)C)C(C)C, the IC50 was 8.28 nM (CCK-8).
